CHT PAM: allosteric activators of human choline transporter CHT; Q9GZV3; CHT-expressing cells, membrane potential dye, choline EC20; hits give high values; LV-AA mutant CHT in HEK293 cells; B-score at 10 µM; hit rate 0.49% among 310,000; AID 488977;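 active = initial fluorescence not abnormally high and integrated response B-score, plate-corrected, over 3 SD above library mean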
PHOSPHO1 inh: inhibitors of human PHOSPHO1 phosphatase; Q8TCT1; recombinant PHOSPHO1, absorbance phosphatase assay; hit rate 1.1% among 290,000; inhibition, % at 13.3 µM; in the data active = inhibition above about 60%
Target sequence (Q8TCT1 whole entry, looked up): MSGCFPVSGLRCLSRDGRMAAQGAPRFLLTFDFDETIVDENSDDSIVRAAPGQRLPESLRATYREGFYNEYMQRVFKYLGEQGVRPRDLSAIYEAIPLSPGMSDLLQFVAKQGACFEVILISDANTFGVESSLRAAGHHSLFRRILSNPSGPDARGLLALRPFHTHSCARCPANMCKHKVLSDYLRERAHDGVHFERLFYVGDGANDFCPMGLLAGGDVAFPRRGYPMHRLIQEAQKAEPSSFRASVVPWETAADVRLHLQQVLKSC
Lipid droplet: modulators of hepatic lipid droplet formation. inhibition, % at 6.5 µM. hit rate 0.4% among 240,000. AML12 mouse hepatocytes, oleate lipid droplets, BODIPY imaging. AID 1656;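 active = lipid droplet intensity inhibited by at least 50%, with more than 500 cells counted; inconclusive = wells with under 300 cells, treated as cytotoxic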
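Technique: fluorescence imaging, 20x objective, two fields per well / Assay system: AML12 hepatocytes (mouse) / Measure: % inhibition of lipid droplet signal / Doses: 6.5 µM single-point dosing / Incubation: overnight exposure / Reagent: 100 µM oleic acid challenge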
HSF-1 act: increases HSF-1 driven luciferase reporter signal. NIH3T3-HGL HSF-1 luciferase reporter, MG132, 8 h; 100% = twice DMSO control signal. activation, % at 9 µM. hit rate 1.7% among 300,000. AID 504408;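 active = mean replicate activation of at least 50% with a set share of replicates each reaching 50%; inconclusive = only one of those two conditions met; inactive = mean below 50% and too few replicates reaching it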;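 also: 0% = median of the neutral control wells and 100% = twice that signal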
CHT inh: human CHT choline transport inhibition. Q9GZV3. CHT-expressing cells, membrane potential dye, choline response; hits give low values. B-score at 10 µM. hit rate 0.86% among 310,000. AID 488975;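 active = B-score over 3 SD under the library average, and starting fluorescence ratio not unusually high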;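 also: choline stimulus applied at its EC90 after an EC20 pre-addition; B-score computed on integrated fluorescence ratio after choline addition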
HSF1 inh: HSF1 inhibition | activity change, negative = inhibition, % at 7.5 µM (by protocol) | AID 2098 | hit rate 0.77% among 300,000 | NIH3T3-HGL HSE-luciferase, MG132-induced, luminescence 8 h; hits give low values;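 active = more than half of replicate wells show activity change below -50%, luminescence cut by over half; inconclusive = some wells, but at most half, below -50%; inactive = no replicate well below -50%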;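 also: luciferase reports HSF-1 transcriptional activity via heat shock element; 0% = median of DMSO wells and -100% = zero luminescence signal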
CHT block conf: human CHT inhibition, confirmatory screen; CHT activity remaining % of control (hits give low values), % at 10 µM; hit rate 70% among 2,400; shares compounds with CHT inh; CHT-expressing cells, choline membrane potential dye; LV-to-AA substituted CHT, HEK293 cells;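 active = choline transporter activity left, mean of duplicates at 10 µM, below buffer-only control mean minus 3 SD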;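 also: depolarization triggered by choline at its EC90 following an EC20 pre-addition; 0% = hemicholinium-3 full block and 100% = buffer-only control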
HEK293 CHT ctr: activity in parental HEK293 cells lacking CHT; membrane potential dye, choline response; active = decrease or increase beyond buffer ±3SD; shares compounds with CHT inh; AID 493222; membrane potential ratio readout (active if shifted either direction beyond buffer ±3SD; no single direction) at 10 µM; hit rate 4% among 2,400;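 also: parental cells lack the transporter so any hit is non-specific; ratio is peak minus trough fluorescence over baseline after EC90 choline challenge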
Active calls of the source: *; i = inactive; ? = inconclusive; nt = no result shown. This is a sample that favours compounds with a hit; in the whole collection about 4.9% have one here.

SMILES	CHT PAM	PHOSPHO1 inh	Lipid droplet	HSF-1 act	CHT inh	HSF1 inh	CHT block conf	HEK293 CHT ctr
C=CCC(NCc1ccccc1)c1ccc(Cl)cc1 (configuration not stated)	i	-7.8	-4.8	26.3	i	7.0	nt	nt
CN(C)CCOC(=O)Cc1ccc(Cl)cc1	i	6.8	12.2	10.4	-9.97*	-2.7	62.7%*	i
CCOC(=O)Cc1csc2nc(-c3ccccc3)nn12	i	25.4	5.1	3.7	i	-0.6	nt	nt
O=C(O)c1ccc(NC2=C(Cl)C(=O)c3ccccc3C2=O)cc1	i	58.5	30.9	-38.9	-10.2*	?	32.5%*	i
O=C(NCC(c1cccnc1)N1CCN(c2ccccc2F)CC1)c1cccc(Cl)c1 (configuration not stated)	i	16.0	0.0	-11.6	-6.86*	-7.4	i	i
COc1ccc(NC(=O)CN2CCN(C(=S)NC3CCCC3)CC2)cc1	i	28.5	11.1	2.6	-6.29*	4.7	i	i
CC(=O)c1cccc(NC(=O)Cn2cnc(S(=O)(=O)N3CCC(C)CC3)c2)c1	i	38.5	19.3	4.3	i	-3.6	nt	nt
COc1ccc(N2CCN(C(=O)c3cc(-c4cccs4)nc4ccccc34)CC2)cc1	i	20.5	-12.9	-2.0	-6.06*	-7.8	i	i
COC(=O)CNC(=O)COC(=O)/C=C/c1ccc2ccccc2n1	i	26.7	-17.6	13.5	i	1.9	nt	nt
O=C(C[n+]1cccc(Br)c1)c1ccccc1	i	24.1	-7.0	-1.3	-6.02*	2.9	18.1%*	i
Cc1ccc(OC(=O)C2CSC3(C)CCC(=O)N23)c(Br)c1 (configuration not stated)	i	nt	nt	2.6	i	-0.6	nt	nt
CCc1nn(C(C)C(=O)NCCc2ccccc2)c(=O)c2cc3occc3n12 (configuration not stated)	i	42.2	-5.6	-12.9	-5.68*	-6.7	i	i
O=S(=O)(c1ccc(Cl)nc1)N(Cc1ccccc1)Cc1ccccc1	i	3.0	-0.4	-0.1	i	0.5	nt	nt
CCN(CC)S(=O)(=O)c1ccc(OC)c(NC(=S)Nc2ccc(C)c(C)c2)c1	i	-12.0	-7.2	5.6	-6.02*	-2.2	52.8%*	i
COC(=O)c1cccc(NC(=O)c2ccc(S(=O)(=O)N3CCN(C)CC3)cc2)c1	i	2.7	nt	13.3	-5.06*	4.9	32.6%*	i
COc1ccc(OCC(=O)Nc2cccc(NC(=O)c3ccco3)c2)cc1	i	35.3	-23.9	21.8	i	4.8	nt	nt
O=S(=O)(/C=C/c1ccccc1)NC1CCCCCCC1	i	5.9	5.3	-2.0	i	3.3	nt	nt
NCCCC[C@@H](C(=O)NCCCCCCCCCCC(=O)N1CCNCC1)n1cc(CCO)nn1	i	nt	nt	-17.9	i	-4.9	nt	nt
COc1cccc(NC(=O)CN2CCN(c3ccccc3F)CC2)c1	i	-14.6	2.1	-4.8	-5.93*	-1.1	i	i
Nc1ccccc1C(=O)NC1CCCNC1=O (configuration not stated)	i	nt	nt	10.4	-15.8*	-2.5	i	i
Cc1ccnc(SCCn2c(N3CCN(C)CC3)nc3c2c(=O)n(C)c(=O)n3C)n1	i	24.6	-6.7	-4.6	i	1.3	nt	nt
CC(C)(C)NCC(O)Cn1cc(C=O)c2ccccc21 (configuration not stated)	i	43.1	-2.9	-18.1	-5.67*	-8.6	49.6%*	i
O=C(NC(CC(=O)N1CCCC(C(F)(F)F)C1)c1ccccc1)c1ccccc1Cl (configuration not stated)	i	19.8	-7.9	26.8	i	1.8	nt	nt
O=C(CSc1nc2ccccc2c(=O)[nH]1)N1CCOCC1	i	-22.8	-0.5	-2.7	i	-5.3	nt	nt
O=C(CSc1ncc(-c2ccccc2)n1C1CCCC1)N1CCc2ccccc21	i	53.6	nt	-5.2	i	1.8	nt	nt
SMILES	CHT PAM	PHOSPHO1 inh	Lipid droplet	HSF-1 act	CHT inh	HSF1 inh	CHT block conf	HEK293 CHT ctr
N#C/C(=N\Nc1cccc(Cl)c1)C(=O)c1ccccc1	i	15.9	nt	8.4	-5.23*	-2.4	65.9%*	i
Cc1cc(N2CCOCC2)nc2ccc(NC(=O)CCC(=O)N3CCC(C)CC3)cc12	i	32.7	nt	33.7	i	17.0	nt	nt
CCOC(=O)c1ccc(-c2ccc(C=O)o2)cc1	i	15.7	1.8	33.0	i	26.0	nt	nt
COc1ccc(-c2cc3nc4n(c(=O)c3s2)CCCCC4)cc1	i	25.4	1.7	40.0	i	17.9	nt	nt
Cc1nc2c3cc(F)ccc3n(Cc3ccc(F)cc3)c2s1	i	-20.0	4.7	-13.2	i	2.0	nt	nt
N#Cc1ccc(CSc2nnc(-c3cccc(S(=O)(=O)N4CCCCC4)c3)o2)cc1	i	-11.3	-8.1	23.5	i	14.6	nt	nt
CN(C)CCOC(=O)COc1ccc(Cl)cc1	i	nt	nt	nt	i	nt	nt	nt
Cc1c(NC(=S)NC(=O)c2ccc(COc3ccccc3)cc2)cccc1C(=O)O	i	43.1	-10.7	-8.1	-6.27*	1.3	i	i
CS(=O)(=O)n1nc(OC(=O)c2cccc3ccccc23)cc1N	i	11.4	nt	-7.7	-5.45*	3.8	63.1%*	i
COC(=O)C(CC(=O)c1ccccc1)CC(=O)c1ccccc1	i	19.9	-17.6	21.8	-5*	1.5	i	i
Cc1cccc(C)c1OCc1cc(C(=O)N2CCN(C3CCCC3)CC2)no1	i	47.7	-5.4	13.9	-6.26*	5.3	52.5%*	i
CCSc1nc2ccccc2n1Cc1nc(N)nc(N(C)C)n1	i	-33.6	-7.9	18.3	i	1.4	nt	nt
COc1ccc(C(=O)C[n+]2cccc(Br)c2)cc1	i	27.7	2.5	-5.9	-19.3*	0.2	-0.1%*	i
CC(=O)c1cccc(N(C(=O)Cn2nnc3ccccc32)C(C(=O)NCc2ccccc2)c2ccccn2)c1 (configuration not stated)	i	-6.6	-5.4	15.5	i	-9.6	nt	nt
CCCNC(=O)CN1C(=O)COc2ccc(S(=O)(=O)N3CCCCCC3)cc21	i	39.5	13.1	-10.3	i	-0.5	nt	nt
